From ChEMBL document CHEMBL5696442, “Discovery of type II inhibitors of TGFβ-activated kinase 1 (TAK1) and mitogen-activated protein kinase kinase kinase kinase 2 (MAP4K2)” (J Med Chem, 2015) come the findings set out here.

The source made the active and inactive calls. The calls are words filed in the database; no cut-off is given here.

Test [1] addresses Serine/threonine-protein kinase SIK1 (Homo sapiens) (UniProt P57059). The test is described as follows: Inhibition of SIK (unknown origin) at 1 uM by Ambit Kinomescan binding assay relative to control.
Test [2] concerns the target Cyclin-dependent kinase 18 (Homo sapiens) (UniProt Q07002). The test is described as follows: Inhibition of PCTK3 (unknown origin) at 1 uM by Ambit Kinomescan binding assay relative to control. In outline: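 In vitro ATP-site competition binding assay against a panel of over 420 kinases (KinomeScan), with compound tested at 10 or 1 μM.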
For test [3], the target named is Peripheral plasma membrane protein CASK (Homo sapiens) (UniProt O14936). Briefly: Inhibition of CASK Lys1 labeling site in human A-375 cells at 5 uM by KiNativ Profiling analysis relative to control.
The test system of test [4] is Tyrosine-protein kinase ABL1 (Homo sapiens), P00519 [E255K]. Briefly: Inhibition of ABL1 E255K mutant (unknown origin) at 10 uM by Ambit Kinomescan binding assay relative to control.
The target of test [5] is Tyrosine-protein kinase ABL2 (Homo sapiens, UniProt P42684). The test is described as follows: Inhibition of ABL2 (unknown origin) at 10 uM by Ambit Kinomescan binding assay relative to control; values are per cent of control.
Test [6] has as its target Non-receptor tyrosine-protein kinase TYK2 (Homo sapiens) (UniProt P29597). Briefly: Inhibition of TYK2 domain2 ACT labeling site in human A-375 cells at 0.5 uM by KiNativ Profiling analysis relative to control. The class given is cell-based.
Test [7] has as its target Cyclin-dependent kinase 5 (Homo sapiens) (UniProt Q00535). The test is described as follows: Inhibition of CDK5 Lys2 labeling site in human A-375 cells at 5 uM by KiNativ Profiling analysis relative to control. The class given is cell-based.
Test [8] can be described thus: Inhibition of KHS1 Lys1 labeling site in human A-375 cells at 5 uM by KiNativ Profiling analysis relative to control. The conditions noted are these: condition cancer.
Test [9] deals with Serine/threonine-protein kinase pim-2 (Homo sapiens) (UniProt Q9P1W9). Briefly: Inhibition of PIM2 (unknown origin) at 10 uM by Ambit Kinomescan binding assay.
Test [10] concerns the target T1, Dual specificity mitogen-activated protein kinase kinase 6 (Homo sapiens) (UniProt P52564).
T1 sequence (whole entry): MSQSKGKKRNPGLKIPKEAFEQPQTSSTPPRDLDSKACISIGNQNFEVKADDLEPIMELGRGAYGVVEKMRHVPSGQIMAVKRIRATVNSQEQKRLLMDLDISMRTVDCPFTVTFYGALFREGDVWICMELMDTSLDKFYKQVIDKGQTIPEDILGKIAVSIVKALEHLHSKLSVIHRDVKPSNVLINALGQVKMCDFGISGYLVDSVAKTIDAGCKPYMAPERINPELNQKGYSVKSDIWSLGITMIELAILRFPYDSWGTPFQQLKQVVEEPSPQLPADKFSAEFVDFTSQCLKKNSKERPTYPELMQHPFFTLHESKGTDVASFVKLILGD
The test is described as follows: Inhibition of MAP2K6 Lys2 labeling site in human A-375 cells at 0.05 uM by KiNativ Profiling analysis relative to control. The class given is cell-based.

Test [11] addresses Serine/threonine-protein kinase 26 (Homo sapiens) (UniProt Q9P289). The test is described as follows: Inhibition of MST4 (unknown origin) at 10 uM by Ambit Kinomescan binding assay.
Test [12] concerns the target Serine/threonine-protein kinase 32C (Homo sapiens) (UniProt Q86UX6). Briefly: Inhibition of YANK3 Lys2 labeling site in human Huh-7 cells at 1 uM by KiNativ Profiling analysis relative to control. The class given is cell-based.
Test [13] concerns the target T2, Phosphatidylinositol 5-phosphate 4-kinase type-2 alpha (Homo sapiens) (UniProt P48426).
T2 sequence (whole entry): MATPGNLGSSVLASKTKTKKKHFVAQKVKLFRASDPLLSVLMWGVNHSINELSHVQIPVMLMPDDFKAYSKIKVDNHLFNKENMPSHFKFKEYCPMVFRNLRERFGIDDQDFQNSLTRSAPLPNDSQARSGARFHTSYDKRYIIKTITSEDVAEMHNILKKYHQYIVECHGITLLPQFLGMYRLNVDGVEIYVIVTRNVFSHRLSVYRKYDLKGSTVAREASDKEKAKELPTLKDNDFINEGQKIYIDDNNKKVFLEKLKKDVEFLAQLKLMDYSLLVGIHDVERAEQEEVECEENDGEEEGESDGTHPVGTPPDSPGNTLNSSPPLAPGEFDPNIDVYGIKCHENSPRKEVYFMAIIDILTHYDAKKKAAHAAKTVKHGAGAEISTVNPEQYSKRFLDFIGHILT
The test is described as follows: Inhibition of PIP4K2A ATP labeling site harbouring AKELPTLKDNDFINEGQK in human Huh-7 cells at 1 uM by KiNativ Profiling analysis relative to control. The class given is cell-based.

Test [14] concerns the target Hepatocyte growth factor receptor (Homo sapiens) (UniProt P08581). The test is described as follows: Inhibition of MET ACT labeling site in human Huh-7 cell lysate at 1 uM by KiNativ Profiling analysis relative to control. The class given is subcellular.
The target of test [15] is Ribosomal protein S6 kinase alpha-3 (Homo sapiens) (UniProt P51812). Briefly: Inhibition of RSK2 domain 1 Lys2 labeling site harbouring DLKPENILLDEEGHIKLTDFGLSK in human Huh-7 cell lysate at 1 uM by KiNativ Profiling analysis relative to control. The class given is subcellular.
For test [16], the target named is T3, Inhibitor of nuclear factor kappa-B kinase subunit epsilon (Homo sapiens) (UniProt Q14164).
T3 sequence (whole entry): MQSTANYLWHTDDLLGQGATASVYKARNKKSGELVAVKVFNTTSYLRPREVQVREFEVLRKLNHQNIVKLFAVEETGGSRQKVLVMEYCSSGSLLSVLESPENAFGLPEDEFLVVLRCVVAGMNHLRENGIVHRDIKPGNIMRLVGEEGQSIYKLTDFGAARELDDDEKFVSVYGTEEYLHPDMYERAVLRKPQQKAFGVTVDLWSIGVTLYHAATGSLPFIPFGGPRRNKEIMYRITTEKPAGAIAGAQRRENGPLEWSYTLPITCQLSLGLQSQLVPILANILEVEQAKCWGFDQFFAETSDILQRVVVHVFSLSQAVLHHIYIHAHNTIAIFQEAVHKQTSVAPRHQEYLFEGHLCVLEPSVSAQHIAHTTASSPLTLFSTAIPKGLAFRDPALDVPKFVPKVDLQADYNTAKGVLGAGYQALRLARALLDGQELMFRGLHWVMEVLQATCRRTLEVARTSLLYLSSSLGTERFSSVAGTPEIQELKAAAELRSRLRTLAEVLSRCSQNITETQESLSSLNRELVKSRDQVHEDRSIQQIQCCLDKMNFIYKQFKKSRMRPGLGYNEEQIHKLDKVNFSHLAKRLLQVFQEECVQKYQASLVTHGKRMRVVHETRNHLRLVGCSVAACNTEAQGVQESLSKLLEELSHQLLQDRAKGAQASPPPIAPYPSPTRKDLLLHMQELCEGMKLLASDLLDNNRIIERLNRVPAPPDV
The test is described as follows: Inhibition of IKKe Lys2 labeling site in human Huh-7 cells at 1 uM by KiNativ Profiling analysis relative to control. The class given is cell-based.

The target of test [17] is Protein kinase C alpha type (Homo sapiens) (UniProt P17252). Briefly: Inhibition of PKCa Lys2 labeling site in human Huh-7 cells at 1 uM by KiNativ Profiling analysis relative to control. The class given is cell-based.

Serine/threonine-protein kinase pim-2 (Homo sapiens), sequence (Q9P1W9 whole entry, looked up): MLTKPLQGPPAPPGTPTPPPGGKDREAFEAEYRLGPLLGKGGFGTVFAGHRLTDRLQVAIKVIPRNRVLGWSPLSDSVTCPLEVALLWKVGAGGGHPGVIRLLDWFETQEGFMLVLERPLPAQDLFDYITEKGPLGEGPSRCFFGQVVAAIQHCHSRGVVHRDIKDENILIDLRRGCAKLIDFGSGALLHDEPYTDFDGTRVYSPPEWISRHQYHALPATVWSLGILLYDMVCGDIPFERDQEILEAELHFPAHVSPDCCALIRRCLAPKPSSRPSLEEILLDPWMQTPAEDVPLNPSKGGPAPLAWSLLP
Serine/threonine-protein kinase 32C (Homo sapiens), sequence (Q86UX6 whole entry): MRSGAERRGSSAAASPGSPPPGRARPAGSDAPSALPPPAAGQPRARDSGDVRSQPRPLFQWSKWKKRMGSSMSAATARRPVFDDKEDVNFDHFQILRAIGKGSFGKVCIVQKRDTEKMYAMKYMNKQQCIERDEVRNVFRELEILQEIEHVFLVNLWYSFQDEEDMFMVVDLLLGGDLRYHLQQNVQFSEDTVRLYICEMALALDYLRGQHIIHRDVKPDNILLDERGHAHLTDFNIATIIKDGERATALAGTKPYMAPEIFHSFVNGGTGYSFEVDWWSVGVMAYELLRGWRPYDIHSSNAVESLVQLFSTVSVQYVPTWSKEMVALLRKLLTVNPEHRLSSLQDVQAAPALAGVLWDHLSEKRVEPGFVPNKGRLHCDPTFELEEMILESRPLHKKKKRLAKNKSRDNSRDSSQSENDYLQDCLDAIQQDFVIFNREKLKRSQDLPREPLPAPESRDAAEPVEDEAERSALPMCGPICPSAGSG
Serine/threonine-protein kinase 26 (Homo sapiens), sequence (Q9P289 2-416 limits assumed): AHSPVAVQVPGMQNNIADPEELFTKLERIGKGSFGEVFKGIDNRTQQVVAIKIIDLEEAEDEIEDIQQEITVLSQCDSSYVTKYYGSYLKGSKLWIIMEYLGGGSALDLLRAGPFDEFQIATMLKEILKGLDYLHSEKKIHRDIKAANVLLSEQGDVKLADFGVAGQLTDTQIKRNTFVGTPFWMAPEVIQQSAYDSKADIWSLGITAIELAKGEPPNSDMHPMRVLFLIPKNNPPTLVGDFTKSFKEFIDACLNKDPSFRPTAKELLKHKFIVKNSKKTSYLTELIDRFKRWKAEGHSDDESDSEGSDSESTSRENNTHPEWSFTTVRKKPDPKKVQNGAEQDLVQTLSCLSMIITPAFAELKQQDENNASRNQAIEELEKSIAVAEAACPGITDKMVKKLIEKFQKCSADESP
Tyrosine-protein kinase ABL1 (Homo sapiens), P00519 [E255K], sequence (P00519 whole entry E255K): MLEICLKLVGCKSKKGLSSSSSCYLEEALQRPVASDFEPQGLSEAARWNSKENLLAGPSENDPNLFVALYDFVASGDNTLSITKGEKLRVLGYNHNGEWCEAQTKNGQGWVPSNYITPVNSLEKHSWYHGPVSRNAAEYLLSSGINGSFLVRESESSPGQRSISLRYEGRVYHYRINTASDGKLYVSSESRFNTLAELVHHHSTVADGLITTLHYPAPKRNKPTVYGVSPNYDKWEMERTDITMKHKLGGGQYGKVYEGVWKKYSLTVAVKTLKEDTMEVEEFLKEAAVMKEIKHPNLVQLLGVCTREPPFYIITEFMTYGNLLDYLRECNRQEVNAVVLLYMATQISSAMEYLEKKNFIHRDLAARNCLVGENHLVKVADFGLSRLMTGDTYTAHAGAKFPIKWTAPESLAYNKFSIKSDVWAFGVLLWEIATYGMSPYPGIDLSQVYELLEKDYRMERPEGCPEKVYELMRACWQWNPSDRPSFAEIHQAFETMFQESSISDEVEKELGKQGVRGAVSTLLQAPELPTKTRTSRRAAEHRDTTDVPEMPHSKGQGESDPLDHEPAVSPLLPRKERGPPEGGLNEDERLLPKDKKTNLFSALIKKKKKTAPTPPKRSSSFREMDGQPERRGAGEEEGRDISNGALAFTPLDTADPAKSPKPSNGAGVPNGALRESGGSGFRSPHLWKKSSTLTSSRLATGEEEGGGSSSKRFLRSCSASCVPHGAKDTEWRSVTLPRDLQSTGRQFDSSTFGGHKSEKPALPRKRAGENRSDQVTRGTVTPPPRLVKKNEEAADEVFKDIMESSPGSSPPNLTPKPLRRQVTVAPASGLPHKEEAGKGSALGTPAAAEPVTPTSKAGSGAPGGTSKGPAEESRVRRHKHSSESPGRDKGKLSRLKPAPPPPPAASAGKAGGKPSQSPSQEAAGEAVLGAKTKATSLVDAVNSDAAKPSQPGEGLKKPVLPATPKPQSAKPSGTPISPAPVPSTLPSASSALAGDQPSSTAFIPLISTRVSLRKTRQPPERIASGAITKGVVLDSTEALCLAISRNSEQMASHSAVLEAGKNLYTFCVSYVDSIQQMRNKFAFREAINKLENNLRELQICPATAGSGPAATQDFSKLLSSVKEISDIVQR
Cyclin-dependent kinase 18 (Homo sapiens), sequence (Q07002 whole entry): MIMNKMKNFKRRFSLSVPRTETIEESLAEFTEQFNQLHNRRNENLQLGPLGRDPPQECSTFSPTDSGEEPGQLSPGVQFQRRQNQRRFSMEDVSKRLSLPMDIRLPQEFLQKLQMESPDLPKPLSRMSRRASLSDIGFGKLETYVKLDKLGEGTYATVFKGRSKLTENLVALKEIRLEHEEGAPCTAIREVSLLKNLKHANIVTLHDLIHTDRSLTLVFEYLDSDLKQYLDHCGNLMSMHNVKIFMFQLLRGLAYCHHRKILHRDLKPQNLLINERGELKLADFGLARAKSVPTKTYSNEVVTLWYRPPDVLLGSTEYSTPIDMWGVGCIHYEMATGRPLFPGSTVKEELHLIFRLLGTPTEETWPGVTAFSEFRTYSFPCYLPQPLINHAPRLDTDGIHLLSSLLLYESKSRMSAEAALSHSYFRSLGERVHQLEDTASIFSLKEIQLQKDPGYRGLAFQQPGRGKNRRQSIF
Cyclin-dependent kinase 5 (Homo sapiens), sequence (Q00535 whole entry, looked up): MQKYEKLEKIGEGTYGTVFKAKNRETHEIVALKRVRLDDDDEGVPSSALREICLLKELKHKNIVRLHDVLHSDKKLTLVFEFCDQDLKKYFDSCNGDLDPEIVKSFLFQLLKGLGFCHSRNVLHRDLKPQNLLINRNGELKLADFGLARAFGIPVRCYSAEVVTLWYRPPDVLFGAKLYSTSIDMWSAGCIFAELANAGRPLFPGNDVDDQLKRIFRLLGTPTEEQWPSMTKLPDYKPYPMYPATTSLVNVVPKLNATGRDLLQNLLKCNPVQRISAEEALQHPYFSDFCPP
Non-receptor tyrosine-protein kinase TYK2 (Homo sapiens), sequence (P29597 whole entry, the tested form may be a part): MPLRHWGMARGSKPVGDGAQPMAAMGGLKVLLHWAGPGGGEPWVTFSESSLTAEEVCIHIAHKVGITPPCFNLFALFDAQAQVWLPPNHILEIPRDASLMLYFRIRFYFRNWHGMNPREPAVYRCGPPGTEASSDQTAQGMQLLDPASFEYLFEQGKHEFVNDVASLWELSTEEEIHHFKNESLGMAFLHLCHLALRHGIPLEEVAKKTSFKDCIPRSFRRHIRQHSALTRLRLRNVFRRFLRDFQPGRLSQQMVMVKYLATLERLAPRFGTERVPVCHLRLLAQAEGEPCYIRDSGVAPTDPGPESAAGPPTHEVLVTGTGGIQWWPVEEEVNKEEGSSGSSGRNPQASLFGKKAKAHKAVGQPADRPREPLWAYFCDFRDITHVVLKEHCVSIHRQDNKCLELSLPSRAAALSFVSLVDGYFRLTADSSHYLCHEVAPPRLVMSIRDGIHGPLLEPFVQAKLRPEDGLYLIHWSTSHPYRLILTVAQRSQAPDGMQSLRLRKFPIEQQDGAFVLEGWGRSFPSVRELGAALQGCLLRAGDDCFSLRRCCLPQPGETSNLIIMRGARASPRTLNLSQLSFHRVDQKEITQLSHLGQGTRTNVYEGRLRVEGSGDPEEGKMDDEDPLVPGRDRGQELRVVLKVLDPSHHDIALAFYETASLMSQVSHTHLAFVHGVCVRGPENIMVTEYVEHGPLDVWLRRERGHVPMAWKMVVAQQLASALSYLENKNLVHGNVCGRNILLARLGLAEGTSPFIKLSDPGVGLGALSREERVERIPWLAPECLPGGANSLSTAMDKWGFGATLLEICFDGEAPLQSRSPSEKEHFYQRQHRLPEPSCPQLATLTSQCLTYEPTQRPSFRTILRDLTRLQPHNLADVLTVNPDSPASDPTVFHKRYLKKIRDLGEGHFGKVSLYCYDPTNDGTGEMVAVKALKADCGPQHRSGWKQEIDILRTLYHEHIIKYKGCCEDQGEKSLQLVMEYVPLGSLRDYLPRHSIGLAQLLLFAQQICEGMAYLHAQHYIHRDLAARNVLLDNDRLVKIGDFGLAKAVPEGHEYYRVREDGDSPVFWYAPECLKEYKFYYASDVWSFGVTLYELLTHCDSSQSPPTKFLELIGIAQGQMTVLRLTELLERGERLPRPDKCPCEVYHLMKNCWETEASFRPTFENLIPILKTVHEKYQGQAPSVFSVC

As a reminder, the inhibition is the relative decrease from the control value, in per cent. Consider `CCN1CCN(Cc2ccc(NC(=O)c3ccc(C)c(/C=C/c4cnc5[nH]ccc5c4OC)c3)cc2C(F)(F)F)CC1`, for which the inhibition amounted to 2.1% in [1] and 84% in test [2].
Regarding `CCN1CCN(Cc2ccc(NC(=O)c3ccc(C)c(Oc4ccnc5[nH]ccc45)c3)cc2C(F)(F)F)CC1`, the inhibition in [3] was 6.6%; in test [4], 1.2%; in [6] it was -3.5%; in [7] it was -6.8%; in test [10], -8.5%. This molecule also displayed a % of control in test [5] of 0.6%. Further, the inhibition at 5 µM in test [8] is 61.3%. In addition, the inhibition entry in test [9] and in test [11] was “inactive” in each case.
For the molecule `CNc1cc(Oc2cc(C(=O)Nc3cc(N4CCN(C)CC4)cc(C(F)(F)F)c3)ccc2C)ncn1`, the inhibition in test [12] is 12.2%; in test [13] it was 13.4%; in test [14], 2%; in test [15] it was 3.1%; in test [16], 17.7%; in test [17], 64.8%.
